The source made the active and inactive calls. The calls are words filed in the database; no cut-off is given here.
Tests used:
[1] = target: Serine/threonine-protein kinase PLK1 (Homo sapiens) (UniProt P53350); assay: Inhibition of PLK1 Lys2 labeling site in human Huh-7 cells at 1 uM by KiNativ Profiling analysis relative to control; format: cell-based
[2] = target: Ribosomal protein S6 kinase alpha-1 (Homo sapiens) (UniProt Q15418); assay: Inhibition of RSK1 domain 1 ACT labeling site in human Huh-7 cell lysate at 1 uM by KiNativ Profiling analysis relative to control; format: subcellular
[3] = target: Serine/threonine-protein kinase 32B (Homo sapiens) (UniProt Q9NY57); assay: Inhibition of YANK2 (unknown origin) at 10 uM by Ambit Kinomescan binding assay
[4] = target: Ephrin type-A receptor 4 (Homo sapiens) (UniProt P54764); assay: Inhibition of EPHA4 (unknown origin) at 10 uM by Ambit Kinomescan binding assay relative to control
[5] = target: STE20-like serine/threonine-protein kinase (Homo sapiens) (UniProt Q9H2G2); assay: Inhibition of SLK K1 labeling site in human Huh-7 cells at 1 uM by KiNativ Profiling analysis relative to control; format: cell-based
[6] = target: Serine/threonine-protein kinase PAK 3 (Homo sapiens) (UniProt O75914); assay: Inhibition of PAK3 (unknown origin) at 10 uM by Ambit Kinomescan binding assay
[7] = target: Fibroblast growth factor receptor 4 (Homo sapiens) (UniProt P22455); assay: Inhibition of FGFR4 (unknown origin) at 10 uM by Ambit Kinomescan binding assay relative to control
[8] = target: Calcium/calmodulin-dependent protein kinase kinase 2 (Homo sapiens) (UniProt Q96RR4); assay: Inhibition of CAMKK2 (unknown origin) at 10 uM by Ambit Kinomescan binding assay relative to control
[9] = target: Mitogen-activated protein kinase kinase kinase kinase 4 (Homo sapiens, UniProt O95819); assay: Inhibition of ZC1/HGK K1 labeling site harbouring TGQLAAIKVMDVTEDEEEEIKLEINMLK in human Huh-7 cells at 1 uM by KiNativ Profiling analysis relative to control; format: cell-based
[10] = target: Phosphatidylinositol 4,5-bisphosphate 3-kinase catalytic subunit beta isoform (Homo sapiens) (UniProt P42338); assay: Inhibition of PIK3CB (unknown origin) at 10 uM by Ambit Kinomescan binding assay
[11] = target: Phosphorylase b kinase gamma catalytic chain, skeletal muscle/heart isoform (Homo sapiens) (UniProt Q16816); assay: Inhibition of PHKG1 (unknown origin) at 10 uM by Ambit Kinomescan binding assay
[12] = target: T1, Serine/threonine-protein kinase Nek1 (Homo sapiens) (UniProt Q96PY6); assay: Inhibition of NEK1 Lys2 labeling site in human A-375 cells at 5 uM by KiNativ Profiling analysis relative to control; format: cell-based
T1 sequence (whole entry): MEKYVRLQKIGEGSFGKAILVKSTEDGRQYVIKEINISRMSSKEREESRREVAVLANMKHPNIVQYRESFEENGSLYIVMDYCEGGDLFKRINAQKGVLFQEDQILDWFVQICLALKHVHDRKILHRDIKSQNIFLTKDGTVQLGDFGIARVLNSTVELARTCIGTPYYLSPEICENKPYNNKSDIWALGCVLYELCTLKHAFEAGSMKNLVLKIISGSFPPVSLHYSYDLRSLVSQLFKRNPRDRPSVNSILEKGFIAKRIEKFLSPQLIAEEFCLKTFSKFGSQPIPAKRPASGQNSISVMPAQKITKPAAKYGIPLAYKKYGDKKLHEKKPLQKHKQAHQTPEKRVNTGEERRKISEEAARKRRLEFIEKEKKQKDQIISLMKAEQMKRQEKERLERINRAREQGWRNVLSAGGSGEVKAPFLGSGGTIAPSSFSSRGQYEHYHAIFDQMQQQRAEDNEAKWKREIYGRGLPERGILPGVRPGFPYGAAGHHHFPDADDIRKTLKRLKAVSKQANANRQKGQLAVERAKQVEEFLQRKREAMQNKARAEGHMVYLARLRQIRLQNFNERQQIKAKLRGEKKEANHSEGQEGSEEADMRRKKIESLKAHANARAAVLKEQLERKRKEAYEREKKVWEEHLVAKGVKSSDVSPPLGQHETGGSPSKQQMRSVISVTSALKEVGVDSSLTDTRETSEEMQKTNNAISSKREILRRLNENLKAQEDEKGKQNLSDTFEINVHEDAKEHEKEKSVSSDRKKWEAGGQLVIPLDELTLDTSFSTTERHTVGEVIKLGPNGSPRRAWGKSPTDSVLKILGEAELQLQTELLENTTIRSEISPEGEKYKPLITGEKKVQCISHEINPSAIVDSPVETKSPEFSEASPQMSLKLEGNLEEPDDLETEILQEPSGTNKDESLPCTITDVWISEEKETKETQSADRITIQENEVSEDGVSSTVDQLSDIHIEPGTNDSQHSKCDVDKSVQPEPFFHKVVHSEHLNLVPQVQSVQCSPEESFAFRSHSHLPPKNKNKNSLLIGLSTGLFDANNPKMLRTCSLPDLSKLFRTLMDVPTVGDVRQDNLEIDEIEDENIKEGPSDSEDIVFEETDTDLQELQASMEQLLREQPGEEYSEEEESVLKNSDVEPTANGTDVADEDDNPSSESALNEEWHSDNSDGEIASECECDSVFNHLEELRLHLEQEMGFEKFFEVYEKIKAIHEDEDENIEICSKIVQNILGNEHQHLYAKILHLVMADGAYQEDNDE

[13] = target: Mitogen-activated protein kinase kinase kinase kinase 1 (Homo sapiens) (UniProt Q92918); assay: Inhibition of HPK1 (unknown origin) at 1 uM by Ambit Kinomescan binding assay relative to control; values are per cent of control
[14] = target: Ribosomal protein S6 kinase alpha-2 (Homo sapiens) (UniProt Q15349); assay: Inhibition of RSK3 domain1 Lys2 labeling site in human A-375 cells at 5 uM by KiNativ Profiling analysis relative to control; format: cell-based
How it was run: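 Live A375 melanoma cells treated with compound at 5 or 0.5 μM, then lysed. Lysate kinases were labeled with a lysine-reactive ATP or ADP-biotin probe. Inhibition was read as protection of labeling sites from the probe.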

[15] = target: Serine/threonine-protein kinase B-raf (Homo sapiens, UniProt P15056); assay: Inhibition of BRAF (unknown origin) at 1 uM by Ambit Kinomescan binding assay relative to control
[16] = target: Tyrosine-protein kinase CSK (Homo sapiens, UniProt P41240); assay: Inhibition of CSK (unknown origin) at 1 uM by Ambit Kinomescan binding assay relative to control
[17] = target: Mast/stem cell growth factor receptor Kit (Homo sapiens) (UniProt P10721); assay: Inhibition of KIT (unknown origin) at 1 uM by Ambit Kinomescan binding assay relative to control; values are per cent of control
[18] = target: Macrophage-stimulating protein receptor (Homo sapiens) (UniProt Q04912); assay: Inhibition of MST1R (unknown origin) at 1 uM by Ambit Kinomescan binding assay relative to control
[19] = target: Glycogen synthase kinase-3 beta (Homo sapiens) (UniProt P49841); assay: Inhibition of GSK3B (unknown origin) at 1 uM by Ambit Kinomescan binding assay relative to control; values are per cent of control
Glycogen synthase kinase-3 beta (Homo sapiens), sequence (P49841 whole entry, looked up): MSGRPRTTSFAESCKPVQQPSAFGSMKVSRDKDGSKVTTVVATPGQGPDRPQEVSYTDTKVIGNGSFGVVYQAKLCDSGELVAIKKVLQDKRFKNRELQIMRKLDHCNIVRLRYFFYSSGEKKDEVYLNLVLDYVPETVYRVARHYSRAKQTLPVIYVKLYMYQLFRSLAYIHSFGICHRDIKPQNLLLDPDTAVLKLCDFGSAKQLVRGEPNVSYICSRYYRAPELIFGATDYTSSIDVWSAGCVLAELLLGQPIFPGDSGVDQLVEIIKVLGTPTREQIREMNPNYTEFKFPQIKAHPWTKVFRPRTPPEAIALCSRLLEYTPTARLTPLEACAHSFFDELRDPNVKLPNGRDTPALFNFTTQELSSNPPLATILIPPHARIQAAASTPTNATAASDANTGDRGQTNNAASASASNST

Serine/threonine-protein kinase PLK1 (Homo sapiens), sequence (P53350 whole entry, the tested form may be a part): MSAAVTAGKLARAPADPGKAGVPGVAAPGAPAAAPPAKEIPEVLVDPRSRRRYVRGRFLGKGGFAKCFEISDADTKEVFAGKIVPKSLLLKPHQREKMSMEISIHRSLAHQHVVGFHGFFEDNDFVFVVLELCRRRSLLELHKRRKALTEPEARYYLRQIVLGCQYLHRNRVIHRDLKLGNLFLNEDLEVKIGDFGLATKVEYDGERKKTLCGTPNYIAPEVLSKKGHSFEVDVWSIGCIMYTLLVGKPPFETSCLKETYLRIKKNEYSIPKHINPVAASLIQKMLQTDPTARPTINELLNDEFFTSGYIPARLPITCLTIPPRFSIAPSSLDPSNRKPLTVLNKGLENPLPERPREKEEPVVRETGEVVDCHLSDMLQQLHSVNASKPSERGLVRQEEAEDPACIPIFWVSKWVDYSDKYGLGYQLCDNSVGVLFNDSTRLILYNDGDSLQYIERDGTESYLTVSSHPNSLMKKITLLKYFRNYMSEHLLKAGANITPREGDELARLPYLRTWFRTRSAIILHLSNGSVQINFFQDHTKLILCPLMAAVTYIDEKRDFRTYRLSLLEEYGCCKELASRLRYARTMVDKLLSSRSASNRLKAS
Phosphorylase b kinase gamma catalytic chain, skeletal muscle/heart isoform (Homo sapiens), sequence (Q16816 whole entry, looked up, canonical isoform): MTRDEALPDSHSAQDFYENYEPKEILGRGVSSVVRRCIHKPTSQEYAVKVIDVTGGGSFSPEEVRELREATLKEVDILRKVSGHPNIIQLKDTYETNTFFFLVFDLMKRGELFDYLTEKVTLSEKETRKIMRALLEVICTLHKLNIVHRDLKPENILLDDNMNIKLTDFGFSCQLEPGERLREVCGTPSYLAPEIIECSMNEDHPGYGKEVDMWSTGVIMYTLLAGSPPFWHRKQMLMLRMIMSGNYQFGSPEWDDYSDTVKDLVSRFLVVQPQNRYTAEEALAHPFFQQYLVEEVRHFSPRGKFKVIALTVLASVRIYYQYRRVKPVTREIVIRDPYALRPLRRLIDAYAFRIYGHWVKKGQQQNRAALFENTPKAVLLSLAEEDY
Ribosomal protein S6 kinase alpha-2 (Homo sapiens), sequence (Q15349 whole entry, the tested form may be a part): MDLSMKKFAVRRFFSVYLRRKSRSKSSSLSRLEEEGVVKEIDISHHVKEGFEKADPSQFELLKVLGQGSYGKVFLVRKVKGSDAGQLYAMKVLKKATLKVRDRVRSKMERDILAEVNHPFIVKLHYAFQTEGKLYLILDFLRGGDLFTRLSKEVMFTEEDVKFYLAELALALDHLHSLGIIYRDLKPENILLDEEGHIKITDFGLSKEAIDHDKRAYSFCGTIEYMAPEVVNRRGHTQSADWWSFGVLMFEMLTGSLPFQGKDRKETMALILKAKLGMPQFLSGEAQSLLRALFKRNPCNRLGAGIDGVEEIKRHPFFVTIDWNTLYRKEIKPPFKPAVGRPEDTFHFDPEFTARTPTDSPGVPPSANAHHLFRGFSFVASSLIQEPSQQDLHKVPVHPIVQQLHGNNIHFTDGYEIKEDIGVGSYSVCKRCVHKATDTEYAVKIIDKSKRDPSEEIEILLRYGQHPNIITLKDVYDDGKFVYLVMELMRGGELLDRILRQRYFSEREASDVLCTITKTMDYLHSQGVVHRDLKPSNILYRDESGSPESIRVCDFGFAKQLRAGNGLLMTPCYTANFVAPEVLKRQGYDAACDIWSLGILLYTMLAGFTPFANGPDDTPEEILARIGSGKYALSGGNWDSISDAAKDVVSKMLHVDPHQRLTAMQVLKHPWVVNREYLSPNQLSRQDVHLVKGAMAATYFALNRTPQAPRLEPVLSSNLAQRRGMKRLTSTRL
Macrophage-stimulating protein receptor (Homo sapiens), sequence (Q04912 25-304 limits assumed): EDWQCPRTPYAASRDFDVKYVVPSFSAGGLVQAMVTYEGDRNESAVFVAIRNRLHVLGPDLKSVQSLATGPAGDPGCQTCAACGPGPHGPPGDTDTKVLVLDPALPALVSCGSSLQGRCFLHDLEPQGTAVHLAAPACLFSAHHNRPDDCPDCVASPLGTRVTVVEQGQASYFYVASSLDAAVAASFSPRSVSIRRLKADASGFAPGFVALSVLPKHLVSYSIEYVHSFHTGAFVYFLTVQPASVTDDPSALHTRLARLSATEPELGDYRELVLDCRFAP
Macrophage-stimulating protein receptor (Homo sapiens), sequence (Q04912 310-1400 limits assumed): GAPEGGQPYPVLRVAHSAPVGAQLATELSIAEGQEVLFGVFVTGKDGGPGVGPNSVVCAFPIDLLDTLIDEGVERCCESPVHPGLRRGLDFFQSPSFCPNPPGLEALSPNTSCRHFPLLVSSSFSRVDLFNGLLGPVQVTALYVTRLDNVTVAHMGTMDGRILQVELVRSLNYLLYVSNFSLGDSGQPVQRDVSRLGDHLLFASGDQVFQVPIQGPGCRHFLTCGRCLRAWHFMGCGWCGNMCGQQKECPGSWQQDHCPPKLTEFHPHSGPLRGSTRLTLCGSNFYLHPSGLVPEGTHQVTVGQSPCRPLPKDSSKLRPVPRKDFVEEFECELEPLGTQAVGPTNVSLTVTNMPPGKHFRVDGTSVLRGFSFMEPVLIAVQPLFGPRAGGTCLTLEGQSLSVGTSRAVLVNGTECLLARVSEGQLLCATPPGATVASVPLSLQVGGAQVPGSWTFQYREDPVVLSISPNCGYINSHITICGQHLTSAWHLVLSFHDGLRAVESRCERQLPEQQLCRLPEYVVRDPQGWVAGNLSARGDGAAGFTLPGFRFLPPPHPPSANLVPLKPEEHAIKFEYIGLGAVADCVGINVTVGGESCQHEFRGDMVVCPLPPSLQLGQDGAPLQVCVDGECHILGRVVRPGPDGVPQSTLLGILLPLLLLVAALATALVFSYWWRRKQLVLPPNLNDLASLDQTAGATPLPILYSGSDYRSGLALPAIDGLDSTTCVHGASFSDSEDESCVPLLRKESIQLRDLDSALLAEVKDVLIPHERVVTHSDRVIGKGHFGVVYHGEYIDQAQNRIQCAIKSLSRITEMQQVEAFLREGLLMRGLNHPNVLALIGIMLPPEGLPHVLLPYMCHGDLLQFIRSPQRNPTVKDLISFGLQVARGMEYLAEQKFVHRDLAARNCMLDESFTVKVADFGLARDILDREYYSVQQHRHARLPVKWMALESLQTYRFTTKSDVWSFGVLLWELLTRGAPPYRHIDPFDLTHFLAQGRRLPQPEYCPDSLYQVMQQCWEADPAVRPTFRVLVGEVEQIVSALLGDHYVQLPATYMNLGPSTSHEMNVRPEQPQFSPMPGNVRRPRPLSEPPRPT
Phosphatidylinositol 4,5-bisphosphate 3-kinase catalytic subunit beta isoform (Homo sapiens), sequence (P42338 whole entry, looked up, canonical isoform): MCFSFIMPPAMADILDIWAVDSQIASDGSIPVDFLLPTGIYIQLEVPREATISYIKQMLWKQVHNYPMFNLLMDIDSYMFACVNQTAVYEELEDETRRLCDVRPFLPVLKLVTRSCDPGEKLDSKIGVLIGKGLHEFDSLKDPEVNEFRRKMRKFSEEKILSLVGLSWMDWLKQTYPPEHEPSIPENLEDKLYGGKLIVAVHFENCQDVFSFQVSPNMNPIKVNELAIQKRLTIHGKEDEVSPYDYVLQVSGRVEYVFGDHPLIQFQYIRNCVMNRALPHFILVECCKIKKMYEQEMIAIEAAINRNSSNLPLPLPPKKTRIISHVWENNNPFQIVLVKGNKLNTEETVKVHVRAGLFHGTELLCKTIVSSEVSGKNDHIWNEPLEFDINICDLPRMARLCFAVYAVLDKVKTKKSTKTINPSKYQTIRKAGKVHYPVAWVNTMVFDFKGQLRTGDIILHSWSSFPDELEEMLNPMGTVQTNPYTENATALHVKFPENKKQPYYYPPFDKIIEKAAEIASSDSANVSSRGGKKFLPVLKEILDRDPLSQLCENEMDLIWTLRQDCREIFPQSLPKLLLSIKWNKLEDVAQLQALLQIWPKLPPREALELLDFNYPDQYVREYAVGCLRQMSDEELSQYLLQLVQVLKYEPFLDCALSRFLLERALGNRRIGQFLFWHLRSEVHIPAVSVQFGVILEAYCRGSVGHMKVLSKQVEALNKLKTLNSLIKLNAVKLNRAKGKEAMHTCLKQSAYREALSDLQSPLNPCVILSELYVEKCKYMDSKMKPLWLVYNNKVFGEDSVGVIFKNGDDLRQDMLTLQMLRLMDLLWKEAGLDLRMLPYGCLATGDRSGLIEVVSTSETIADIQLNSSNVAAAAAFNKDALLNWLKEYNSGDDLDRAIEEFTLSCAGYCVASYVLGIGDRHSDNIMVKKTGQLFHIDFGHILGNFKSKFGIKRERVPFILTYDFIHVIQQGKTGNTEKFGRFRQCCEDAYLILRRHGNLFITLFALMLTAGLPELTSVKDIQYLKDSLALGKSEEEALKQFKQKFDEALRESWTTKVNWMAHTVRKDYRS
Tyrosine-protein kinase CSK, sequence (P41240 2-450 limits assumed): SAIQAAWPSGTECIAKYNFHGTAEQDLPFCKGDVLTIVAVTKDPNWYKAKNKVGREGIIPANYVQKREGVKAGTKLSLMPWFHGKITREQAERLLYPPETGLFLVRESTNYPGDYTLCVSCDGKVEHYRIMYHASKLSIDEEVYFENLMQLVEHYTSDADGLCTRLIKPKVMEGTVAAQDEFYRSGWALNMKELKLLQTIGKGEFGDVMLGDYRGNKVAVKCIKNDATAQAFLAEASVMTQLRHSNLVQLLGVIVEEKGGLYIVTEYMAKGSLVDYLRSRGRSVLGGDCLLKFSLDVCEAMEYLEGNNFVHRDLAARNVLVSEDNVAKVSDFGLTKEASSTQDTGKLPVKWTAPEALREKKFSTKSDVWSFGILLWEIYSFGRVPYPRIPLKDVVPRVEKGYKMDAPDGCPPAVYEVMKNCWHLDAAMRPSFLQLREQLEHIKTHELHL

Question: With `CNc1cc(Oc2cc(C(=O)Nc3cc(N4CCN(C)CC4)cc(C(F)(F)F)c3)ccc2C)ncn1` as the compound, how does the inhibition [1] read?
Answer: 1.3%

Question: What about the inhibition [2] of the same compound?
Answer: 9.3%

Question: For `CCN1CCN(Cc2ccc(NC(=O)c3ccc(C)c(Oc4ccnc5[nH]ccc45)c3)cc2C(F)(F)F)CC1`, which inhibition [3] is on record?
Answer: inactive

Question: What about the inhibition [4] of the same compound?
Answer: 5.8%

Question: And the inhibition [5]?
Answer: 3.5%

Question: What about the inhibition [6] of the same compound?
Answer: inactive

Question: What about the inhibition [7] of the same compound?
Answer: 0.45%

Question: And the inhibition [8]?
Answer: 28%

Question: What about the inhibition [9] of the same compound?
Answer: 7.6%

Question: And the inhibition [10]?
Answer: inactive

Question: And the inhibition [11]?
Answer: inactive

Question: What about the inhibition [12] of the same compound?
Answer: -7.1%

Question: With `CCN1CCN(Cc2ccc(NC(=O)c3ccc(C)c(/C=C/c4cnc5[nH]ccc5c4OC)c3)cc2C(F)(F)F)CC1` as the compound, how does the residual activity [13] read?
Answer: 0.55%

Question: What about the inhibition [14] of the same compound?
Answer: 16.5%

Question: And the inhibition [15]?
Answer: 17%

Question: And the inhibition [16]?
Answer: 2%

Question: And the residual activity [17]?
Answer: 0.3%

Question: And the inhibition [18]?
Answer: 81%

Question: What about the residual activity [19] of the same compound?
Answer: 100%

Source: ChEMBL document CHEMBL5696442, “Discovery of type II inhibitors of TGFβ-activated kinase 1 (TAK1) and mitogen-activated protein kinase kinase kinase kinase 2 (MAP4K2)” (J Med Chem, 2015)
